Source: ChEMBL document CHEMBL3868602, “Novel synthetic chalcones induce apoptosis in the A549 non-small cell lung cancer cells harboring a KRAS mutation” (Bioorg Med Chem Lett, 2016)
Each block holds one molecule with its values, some of them ahead of it. Activity calls are given as the source filed them. The rule behind the calls is not given here.

How the values were obtained:
[1] = system: A549; experiment: Cytotoxicity against human A549 cells harboring KRAS mutant assessed as increase in apoptotic cells at 1 uM after 72 hrs by crystal violet staining based assay; type: functional, cell-based
In short: (§1)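 Cells exposed 72 h to compound or DMSO vehicle, either at 1 and 10 μM or over 0.033–10 μM dose series. Surviving cells then stained with crystal violet and absorbance read at 562 nm. Effect expressed as % dead/apoptotic cells relative to DMSO, average of triplicates; dose curves n=6, run twice, mean ± SD, giving EC50.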

[2] = (§2) Cytotoxicity against human A549 cells harboring KRAS mutant assessed as increase in apoptotic cells after 72 hrs by crystal violet staining based assay; type: functional, cell-based; settings: A549, 72 h; in short: as §1
[3] = system: A549; experiment: as §2; type: functional, cell-based; in short: as §1
[4] = Cytotoxicity against human A549 cells harboring KRAS mutant assessed as apoptotic cells at 10 uM after 72 hrs by crystal violet staining based assay; type: functional; in short: as §1
[5] = Cell cycle arrest in human PC3 cells assessed as blockage of G1 phase at 1 uM after 24 hrs by propidium iodide staining based flow cytometry; type: functional; settings: PC-3
In short: (§3)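 Serum-starved 24 h to block in G1/G0, then returned to FBS-containing medium with test agent at 1 μM for a further 24 h. 0.5 × 10^6 treated cells stained with propidium iodide and analysed by flow cytometry, gating G1, S, G2/M plus apoptotic and necrotic populations. n=4–5 repeats.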

[6] = Cell cycle arrest in human PC3 cells assessed as inhibition of S phase at 1 uM after 24 hrs by propidium iodide staining based flow cytometry; type: functional; settings: PC-3; in short: as §3
[7] = system: A549; experiment: Ratio of EC50 for human PC3 cells to EC50 for human A549 cells harboring KRAS mutant; type: functional
In short: (§4)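 Ratio computed from EC50 values obtained by 72 h crystal violet survival assays (absorbance 562 nm) in each cell line, divided by the A549 EC50.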

[8] = system: PC-3; experiment: Induction of apoptosis in human PC3 cells after 72 hrs by crystal violet staining based assay; type: functional, cell-based; in short: as §1
[9] = system: HPAC; experiment: Induction of apoptosis in human HPAC CRL2119 cells after 72 hrs by crystal violet staining based assay; type: functional, cell-based; in short: as §1
[10] = system: A549; experiment: Ratio of EC50 for mouse Panc02 cells to EC50 for human A549 cells harboring KRAS mutant; type: functional; in short: as §4
[11] = system: A549; experiment: Ratio of EC50 for human HPAC CRL2119 cells to EC50 for human A549 cells harboring KRAS mutant; type: functional; in short: as §4
[12] = system: Panc02; experiment: Induction of apoptosis in mouse Panc02 cells after 72 hrs by crystal violet staining based assay; type: functional, cell-based; in short: as §1
[13] = Effect on cell cycle in NHBE cells at 1 uM after 24 hrs by propidium iodide staining based flow cytometry; settings: human; in short: as §3
[14] = system: A549; experiment: Induction of apoptosis in human A549 cells harboring KRAS mutant assessed as blockage of G2/M transition phase at 1 uM after 24 hrs by propidium iodide staining based flow cytometry; type: functional, cell-based; in short: as §3
[15] = Therapeutic index, ratio of EC50 for NHBE cells to EC50 for human A549 cells harboring KRAS mutant; type: cell-based; settings: NHBE cells versus A549 cells harboring KRAS mutant, read-out: Ratio EC50; in short: as §4
[16] = Cytotoxicity against NHBE cells assessed as decrease in cell viability at 0.01 to 10 uM after 72 hrs by crystal violet staining based assay; type: toxicity; settings: human; in short: as §1
[17] = Cytotoxicity against human A549 cells harboring KRAS mutant assessed as cell death at 1 uM after 72 hrs by crystal violet staining based assay; type: functional
In short: (§5)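 Cells treated with compound or DMSO vehicle for 72 h at 0.033–10 uM, then stained with crystal violet; absorbance at 562 nm taken as live cell number. Cell death read at 1 uM relative to DMSO controls. n=6, performed twice; mean ± SD.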

[18] = Cytotoxicity against human HPAC CRL2119 cells assessed as cell death at 1 uM after 72 hrs by crystal violet staining based assay; type: functional; in short: as §5
[19] = molecular target: T1, Retinoblastoma-associated protein (Homo sapiens) (UniProt P06400); experiment: Inhibition of phosphorylated retinoblastoma protein level in human A549 cells harboring KRAS mutant at 1 uM after 8 to 48 hrs by Western blot analysis; type: cell-based
T1 sequence (whole entry): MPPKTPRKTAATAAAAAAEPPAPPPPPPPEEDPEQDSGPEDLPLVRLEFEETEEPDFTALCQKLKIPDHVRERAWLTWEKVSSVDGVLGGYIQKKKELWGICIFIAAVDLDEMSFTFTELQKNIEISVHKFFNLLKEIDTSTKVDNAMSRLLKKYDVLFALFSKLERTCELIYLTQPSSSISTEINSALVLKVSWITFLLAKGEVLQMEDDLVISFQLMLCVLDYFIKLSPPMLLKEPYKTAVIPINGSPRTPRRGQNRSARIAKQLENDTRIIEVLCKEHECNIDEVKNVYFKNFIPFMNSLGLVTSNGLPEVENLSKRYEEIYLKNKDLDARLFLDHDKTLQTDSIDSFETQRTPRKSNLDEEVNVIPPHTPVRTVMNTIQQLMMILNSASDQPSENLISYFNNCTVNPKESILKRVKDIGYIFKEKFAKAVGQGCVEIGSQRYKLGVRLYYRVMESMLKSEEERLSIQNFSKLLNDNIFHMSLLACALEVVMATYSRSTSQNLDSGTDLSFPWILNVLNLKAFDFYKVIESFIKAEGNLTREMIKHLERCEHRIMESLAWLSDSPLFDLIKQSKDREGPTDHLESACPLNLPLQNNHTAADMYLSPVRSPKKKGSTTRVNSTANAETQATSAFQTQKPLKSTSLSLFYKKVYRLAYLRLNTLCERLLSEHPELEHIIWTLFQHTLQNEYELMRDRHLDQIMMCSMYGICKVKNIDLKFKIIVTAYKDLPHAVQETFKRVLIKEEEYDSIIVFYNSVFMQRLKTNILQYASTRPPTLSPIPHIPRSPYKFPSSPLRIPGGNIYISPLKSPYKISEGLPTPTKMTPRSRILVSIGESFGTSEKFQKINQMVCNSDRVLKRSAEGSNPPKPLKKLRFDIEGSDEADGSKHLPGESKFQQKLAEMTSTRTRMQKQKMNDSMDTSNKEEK
In short: (§6)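 A549 cells given serum-containing medium with DMSO or 1 μM compound for 8, 24 or 48 h. Lysates immunoblotted for cyclin A2, cyclin B1, phospho-Rb, total Rb and phospho-STMN1. Two independent experiments.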

[20] = system: A549; experiment: Suppression of cyclin A2 level in human A549 cells harboring KRAS mutant at 1 uM after 8 to 48 hrs by Western blot analysis; type: functional, cell-based; in short: as §6
[21] = Cytotoxicity against human PC3 cells assessed as cell death at 1 uM after 72 hrs by crystal violet staining based assay; type: functional, PC-3; in short: as §5
[22] = molecular target: T2, Stathmin (Homo sapiens) (UniProt P16949); experiment: Increase in STMN1 phosphorylation in human A549 cells harboring KRAS mutant at 1 uM after 8 hrs by Western blot analysis; type: cell-based; in short: as §6
T2 sequence (whole entry): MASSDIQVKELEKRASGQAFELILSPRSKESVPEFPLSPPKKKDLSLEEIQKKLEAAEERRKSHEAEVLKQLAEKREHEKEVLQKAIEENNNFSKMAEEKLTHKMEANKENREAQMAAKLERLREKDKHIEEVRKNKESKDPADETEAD

[23] = Cytotoxicity against mouse Panc02 cells assessed as cell death at 1 uM after 72 hrs by crystal violet staining based assay; type: functional; in short: as §5

SMILES: COc1cc2c(cc1OC)C(=O)/C(=C/c1ccc3ccn(C)c3c1)CC2
Activity [1]: Active | EC50 [2]: 10000 nM | Activity [3]: Dose-dependent effect

SMILES: O=C1/C(=C/c2ccc3[nH]ccc3c2)CCc2ccc(Br)cc21
Activity [3]: Dose-dependent effect | Activity [4]: 16%

SMILES: Cn1ccc2cc(/C=C3\CCc4ccc(F)cc4C3=O)ccc21
Activity [1]: Active | EC50 [2]: 200 nM | Activity [3]: Dose-dependent effect

SMILES: O=C1/C(=C/c2ccc3[nH]ccc3c2)CCc2ccc(F)cc21
Activity [1]: Active | EC50 [2]: 270 nM | Activity [3]: Dose-dependent effect

SMILES: CC(C)(C)OC(=O)n1ccc2cc(/C=C3\CCc4ccc(F)cc4C3=O)ccc21
Activity [3]: Dose-dependent effect

SMILES: CCn1ccc2cc(/C=C3\CCc4ccc(Br)cc4C3=O)ccc21
Activity [3]: Dose-dependent effect

SMILES: COc1ccc2c(c1)C(=O)/C(=C/c1ccc3ccn(C)c3c1)CC2
Activity [1]: Active | EC50 [2]: 5800 nM | Activity [3]: Dose-dependent effect

SMILES: Cn1ccc2ccc(/C=C3\CCc4ccc(Br)cc4C3=O)cc21
Activity [3]: Dose-dependent effect | Activity [4]: 26%

SMILES: Cn1ccc2ccc(/C=C3\CCc4ccccc4C3=O)cc21
Activity [1]: Active | EC50 [2]: 470 nM | Activity [3]: Dose-dependent effect

SMILES: O=C1/C(=C/c2ccc3[nH]ccc3c2)CCc2ccccc21
Activity [1]: Active | EC50 [2]: 1130 nM | Activity [3]: Dose-dependent effect

SMILES: COc1cc(/C=C2\CCc3ccc(F)cc3C2=O)cc(OC)c1OC
Activity [5]: Active | inhibition [6]: Active

EC50 ([8]; PC-3, 72 h): 450 nM | EC50 [9]: 310 nM | EC50 ([12]; Panc02, 72 h): 590 nM
SMILES: CCn1ccc2cc(/C=C3\CCc4ccc(F)cc4C3=O)ccc21
Ratio EC50 [7]: >4 | Activity [8]: Dose-dependent effect | Activity [9]: Dose-dependent effect | Ratio EC50 [10]: >4 | Activity [1]: Active | EC50 [2]: 110 nM | Activity [3]: Dose-dependent effect | Ratio EC50 [11]: 2.8 | Activity [12]: Dose-dependent effect

SMILES: CCn1ccc2cc(/C=C3\CCc4ccc(OC)cc4C3=O)ccc21
Activity [1]: Active | EC50 [2]: 3000 nM | Activity [3]: Dose-dependent effect

SMILES: CC(=O)n1ccc2cc(/C=C3\CCc4ccc(F)cc4C3=O)ccc21
Activity [3]: Dose-dependent effect | Activity [4]: 28%

SMILES: Cn1ccc2cc(/C=C3\CCc4ccccc4C3=O)ccc21
Activity [1]: Active | EC50 [2]: 470 nM | Activity [3]: Dose-dependent effect

SMILES: COc1ccc2c(c1)C(=O)/C(=C/c1ccc3[nH]ccc3c1)CC2
Activity [13]: Non-Toxic | Activity [14]: Active | selectivity ratio [15]: > 18 | Activity [16]: Non-Toxic | Activity [17]: 80% | Activity [18]: <40% | inhibition [19]: Active | Activity [1]: Active | EC50 [2]: 550 nM | Activity [3]: Dose-dependent effect | Activity [20]: Active | Activity [21]: <40% | Activity [22]: Active | Activity [23]: <40%

SMILES: CCn1ccc2cc(/C=C3\CCc4cc(OC)c(OC)cc4C3=O)ccc21
Activity [3]: Dose-dependent effect | Activity [4]: 19%

SMILES: COc1ccc2c(c1)C(=O)/C(=C/c1ccc3c(ccn3C)c1)CC2
Activity [1]: Active | EC50 [2]: 3000 nM | Activity [3]: Dose-dependent effect

SMILES: CC(C)(C)OC(=O)n1ccc2cc(/C=C3\CCc4ccccc4C3=O)ccc21
Activity [3]: Dose-dependent effect

SMILES: Cn1ccc2cc(/C=C3\CCc4ccc(Br)cc4C3=O)ccc21
Activity [3]: Dose-dependent effect | Activity [4]: 21%

SMILES: O=C1/C(=C/c2ccc3c(ccn3Cc3ccccc3)c2)CCc2ccc(F)cc21
Activity [3]: Dose-dependent effect

SMILES: CCn1ccc2cc(/C=C3\CCc4ccccc4C3=O)ccc21
Activity [1]: Active | EC50 [2]: 460 nM | Activity [3]: Dose-dependent effect

SMILES: COc1cc2c(cc1OC)C(=O)/C(=C/c1ccc3c(ccn3C)c1)CC2
Activity [3]: Dose-dependent effect
